Reference: ChEMBL document CHEMBL1156597, “Structure-activity relationship of kahalalide F synthetic analogues” (J Med Chem, 2008)

How the values were obtained:
DU-145 = assay: Cytotoxicity against human DU145 cells after 48 hrs by SRB assay; type: functional, cell-based; conditions: Homo sapiens, DU-145, 48 h; for CC50: read-out: LC50 (the source's name)
Method in brief: (§1)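 Cells grown in RPMI 1640 with 10% FBS and penicillin/streptomycin at 37 °C and 5% CO₂, trypsinized, then seeded at 5 × 10³/well. After 18 h drug-free attachment, samples in DMSO/EtOH/PBS (0.5:0.5:99) were added for 48 h continuous exposure. Cells were fixed with cold TCA (1 h, 4 °C) and stained with SRB (10 min). Tris-solubilized stain read at 490 nm. Triplicate wells, mean ± SD; GI₅₀ derived.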

LNCaP = assay: Cytotoxicity against human LNcaP cells after 48 hrs by SRB assay; type: functional; conditions: for CC50: read-out: LC50 (the source's name); method in brief: as §1
[1] = Cytotoxicity against human IGROV cells after 48 hrs by SRB assay; type: functional; conditions: for CC50: read-out: LC50 (the source's name); method in brief: as §1
[2] = Cytotoxicity against human IGROV-ET cells after 48 hrs by SRB assay; type: functional; conditions: for CC50: read-out: LC50 (the source's name); method in brief: as §1
SK-MEL-28 = assay: Cytotoxicity against human SK-MEL-28 cells after 48 hrs by SRB assay; type: functional, cell-based; conditions: Homo sapiens, SK-MEL-28, 48 h; for GI50: read-out: GI50; for CC50: read-out: LC50 (the source's name); method in brief: as §1
A549 = assay: Cytotoxicity against human A549 cells after 48 hrs by SRB assay; type: functional, cell-based; conditions: Homo sapiens, A549, 48 h; for GI50: read-out: GI50; method in brief: as §1
K562 = assay: Cytotoxicity against human K562 cells after 48 hrs by SRB assay; type: functional; conditions: K562, 48 h; for CC50: read-out: LC50 (the source's name); method in brief: as §1
PANC-1 = assay: Cytotoxicity against human PANC1 cells after 48 hrs by SRB assay; type: functional; conditions: PANC-1, 48 h; for CC50: read-out: LC50 (the source's name); method in brief: as §1
HT-29 = assay: Cytotoxicity against human HT29 cells after 48 hrs by SRB assay; type: functional, cell-based; conditions: Homo sapiens, HT-29, 48 h; for CC50: read-out: LC50 (the source's name); method in brief: as §1
LoVo [3] = assay: Cytotoxicity against human LoVo cells after 48 hrs by SRB assay; type: functional; conditions: for CC50: read-out: LC50 (the source's name)
LoVo [4] = assay: Cytotoxicity against human doxorubicin resistant LoVo cells after 48 hrs by SRB assay; type: functional; conditions: for CC50: read-out: LC50 (the source's name); method in brief: as §1
HeLa = assay: Cytotoxicity against human HeLa cells after 48 hrs by SRB assay; type: functional; conditions: read-out: LC50 (the source's name); method in brief: as §1
[5] = Cytotoxicity against human HeLa-APL cells after 48 hrs by SRB assay; type: functional; method in brief: as §1

| Compound | CC50 (DU-145) [nM] | GI50 (LNCaP) [nM] | TGI (LNCaP) [nM] | CC50 (LNCaP) [nM] | CC50 [1] [nM] | GI50 ([2]; read-out: GI50) [nM] | CC50 [2] [nM] | CC50 (SK-MEL-28) [nM] | LC50 (A549) [nM] | TGI (A549) [nM] | GI50 (A549) [nM] | GI50 (K562) [nM] | TGI (K562) [nM] | CC50 (K562) [nM] | GI50 (PANC-1) [nM] | TGI (PANC-1) [nM] | CC50 (PANC-1) [nM] | CC50 (HT-29) [nM] | CC50 (LoVo [3]) [nM] | CC50 (LoVo [4]) [nM] | also measured |
| --- | --- | --- | --- | --- | --- | --- | --- | --- | --- | --- | --- | --- | --- | --- | --- | --- | --- | --- | --- | --- | --- |
| C/C=C1\NC(=O)[C@H](Cc2ccccc2)NC(=O)[C@@H](C(C)C)NC(=O)[C@@H]([C@H](C)CC)NC(=O)[C@H](NC(=O)[C@H](NC(=O)[C@H](CCCN)NC(=O)[C@H]2CCCN2C(=O)[C@H](NC(=O)[C@@H](NC(=O)[C@@H](NC(=O)[C@H](NC(=O)Cc2ccc(C(F)(F)F)cc2)C(C)C)[C@@H](C)O)C(C)C)C(C)C)[C@H](C)CC)[C@H](C)OC(=O)[C@H](C(C)C)NC1=O | 6240 | 1630 | 3130 | 4400 | 1890 | 866 | 524 | 1200 | 1100 | 2150 | 1840 | 2230 | 2520 | 2790 | 2170 | 2250 | 2340 | 2920 | 819 | 1240 | TGI (DU-145): 5500 nM; GI50 (DU-145; read-out: GI50): 5280 nM; GI50 [1]: 892 nM; GI50 ([1]; read-out: GI50): 1000 nM; GI50 [2]: 675 nM; TGI (SK-MEL-28): 15900 nM; GI50 (SK-MEL-28): 2800 nM; GI50 (HT-29): 1680 nM; TGI (HT-29): 2300 nM; GI50 (LoVo [3]): 458 nM; TGI (LoVo [3]): 492 nM |
| C/C=C1\NC(=O)[C@H](Cc2ccccc2)NC(=O)[C@@H](C(C)C)NC(=O)[C@@H]([C@H](C)CC)NC(=O)[C@H](NC(=O)[C@H](NC(=O)[C@H](CCCN)NC(=O)[C@H]2CCCN2C(=O)[C@H](NC(=O)CCCC(C)C)C(C)C)[C@H](C)CC)[C@H](C)OC(=O)[C@H](C(C)C)NC1=O | 22300 | 9850 | 9970 | 8890 | 6040 | – | 6210 | 2500 | 2870 | – | – | 3480 | 3510 | 3540 | 2920 | 2660 | 2450 | 7470 | 4320 | 5840 | – |
| C/C=C1\NC(=O)[C@H](Cc2ccccc2)NC(=O)[C@@H](C(C)C)NC(=O)[C@@H]([C@H](C)CC)NC(=O)[C@H](NC(=O)[C@H](NC(=O)[C@H](CCC(=O)O)NC(=O)[C@H]2CCCN2C(=O)[C@H](NC(=O)[C@@H](NC(=O)[C@@H](NC(=O)[C@H](NC(=O)CCCC(C)C)C(C)C)[C@@H](C)O)C(C)C)C(C)C)[C@H](C)CC)[C@H](C)OC(=O)[C@H](C(C)C)NC1=O | 10200 | 1880 | 3130 | 4360 | 3200 | 3540 | 3540 | 1980 | 22600 | 8950 | 1090 | 3320 | 4200 | 2900 | 2500 | 2540 | 2600 | 4000 | 1350 | 3590 | TGI [1]: 2530 nM; GI50 ([1]; read-out: GI50): 1950 nM; TGI [2]: 3530 nM; TGI (SK-MEL-28): 4980 nM; GI50 (SK-MEL-28): 5890 nM; GI50 (HT-29): 2670 nM; TGI (HT-29): 3260 nM; GI50 (LoVo [3]): 785 nM; TGI (LoVo [3]): 692 nM |
| C/C=C1\NC(=O)[C@H](Cc2ccccc2)NC(=O)[C@@H](C(C)C)NC(=O)[C@@H]([C@H](C)CC)NC(=O)[C@H](NC(=O)[C@H](NC(=O)[C@H](CCCN)NC(=O)[C@H]2CCCN2C(=O)[C@H](NC(=O)[C@@H](NC(=O)[C@@H](NC(=O)[C@@H](NC(=O)CCCC(C)C)C(C)C)[C@@H](C)O)C(C)C)C(C)C)[C@H](C)CC)[C@H](C)OC(=O)[C@H](C(C)C)NC1=O | 842 | 853 | 911 | 967 | 668 | 2890 | 527 | 1060 | 1040 | 1180 | 1330 | – | – | 153 | 1510 | 1560 | 1590 | 501 | 2090 | 2880 | GI50 (DU-145): 771 nM; GI50 (DU-145; read-out: GI50): 549 nM; GI50 [2]: 529 nM; TGI (SK-MEL-28): 1030 nM; GI50 (SK-MEL-28): 1000 nM; GI50 (HT-29): 635 nM; TGI (HT-29): 728 nM; GI50 (LoVo [3]): 1300 nM; TGI (LoVo [3]): 3250 nM; GI50 (LoVo [4]): 1760 nM; TGI (LoVo [4]): 2250 nM; CC50 (HeLa): 1020 nM; GI50 [5]: 1040 nM; LC50 (concentration giving 50% net cell kill) [5]: 969 nM; TGI [5]: 1510 nM |
| C/C=C1\NC(=O)[C@H](Cc2ccccc2)NC(=O)[C@@H](C(C)C)NC(=O)[C@@H]([C@H](C)CC)NC(=O)[C@H](NC(=O)[C@H](NC(=O)[C@H](CCCN)NC(=O)[C@H]2CCCN2C(=O)[C@H](NC(=O)[C@@H](NC(=O)[C@@H](NC(=O)[C@H](NC(=O)CCCCC(C)(F)F)C(C)C)[C@@H](C)O)C(C)C)C(C)C)[C@H](C)CC)[C@H](C)OC(=O)[C@H](C(C)C)NC1=O | 5480 | 1840 | 2870 | 3730 | 2460 | 987 | 571 | 1300 | 1440 | 2320 | 2030 | 2960 | 2460 | 2060 | 2040 | 1850 | 1690 | 3190 | 444 | 50700 | TGI (DU-145): 3920 nM; GI50 (DU-145; read-out: GI50): 4520 nM; TGI [1]: 1540 nM; GI50 ([1]; read-out: GI50): 1330 nM; GI50 [2]: 751 nM; GI50 (HT-29): 1960 nM; TGI (HT-29): 2510 nM; GI50 (LoVo [3]): 442 nM; TGI (LoVo [3]): 397 nM |
| C/C=C1\NC(=O)[C@H](Cc2ccccc2)NC(=O)[C@@H](C(C)C)NC(=O)[C@@H]([C@H](C)CC)NC(=O)[C@H](NC(=O)[C@H](NC(=O)[C@H](CCCN)NC(=O)[C@H]2CCCN2C(=O)[C@H](NC(=O)CCCCCCCCCCCCC)C(C)C)[C@H](C)CC)[C@H](C)OC(=O)[C@H](C(C)C)NC1=O | 17900 | 7210 | 8100 | 8020 | 5330 | – | 5190 | 1870 | 2650 | – | – | 3000 | 3470 | 3390 | 2450 | 2400 | 2160 | 6890 | 3980 | 5370 | – |
